From ChEMBL document CHEMBL1955770, “Inhibition of S/G2 phase CDK4 reduces mitotic fidelity” (J Biol Chem, 2006)
Activity calls are given as the source filed them. The calls are words filed in the database; no cut-off is given here.

Experiments:
[1] = test system: HeLa; experiment: Cell cycle arrest in human HeLa cells assessed as accumulation at S phase at 2 uM treated 6 hr and measured 8 hr post double thymidine-synchrony release using propidium iodide staining by FACS analysis (reference value: 8 %); format: functional
Method in brief: (§1)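 Cells harvested at set times post-release, fixed in 70% ethanol, stained with 5 μg/ml propidium iodide plus 0.5 mg/ml RNase A, and analysed by flow cytometry. Cell-cycle phase fractions calculated by ModFit.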

[2] = test system: HeLa; experiment: Cell cycle arrest in human HeLa cells assessed as accumulation at G1 phase at 2 uM treated 2 hr and measured 8 hr post double thymidine-synchrony release using propidium iodide staining by FACS analysis (reference value: 6 %); format: functional
[3] = test system: HCT-116; experiment: Cell cycle arrest in Rb-competent human HCT116 cells assessed as accumulation at S phase at 3 times IC90 after 24 hrs using BrdUrd staining by FACS analysis (Rvb =38 %); format: functional
[4] = test system: HeLa; experiment: Induction of abberent mitosis in human HeLa cells expressing GFP-H2B assessed as micronuclei formation during interphase at 2 uM treated 1 hr and measured 24 hr post thymidine-synchrony release by time-lapse microscopy (reference value: 10%); format: functional
[5] = test system: HeLa; experiment: Cell cycle arrest at G2 phase in human HeLa cells assessed as delay in phosphotyrosine 15 CDK2 accumulation at 2 uM treated at early S phase measured after 6-14 hr post thymidine-synchrony release by immunoblot method; format: functional, cell-based
Method in brief: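 HeLa cells synchronized by double thymidine block and released, treated with 2 μM inhibitor in early S phase, or left untreated. Harvested at set times after release, lysed in NETN with phosphatase and protease inhibitors, run on SDS-PAGE and immunoblotted for cyclin B1 and phosphotyrosine 15 CDK1/2, with cyclin D3 as loading control. Detection by HRP secondary and ECL.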

[6] = test system: A2058; experiment: Cell cycle arrest in human A2058 cells assessed as accumulation at G1 phase at 2 uM treated 1 hr and measured 10 hr post double hydroxyurea-synchrony release using propidium iodide staining by FACS analysis; format: functional
[7] = test system: HeLa; experiment: Induction of abberent mitosis in human HeLa cells expressing GFP-H2B assessed as lagging chromosomes at astral side of spindle microtubules at 2 uM treated 1 hr and measured 12 hr post-thymidine release by time-lapse microscopy; format: functional, cell-based
[8] = test system: HeLa; experiment: Cell cycle arrest in Rb-deficient human HeLa cells assessed as accumulation at S phase at 2 uM after 24 hrs by FACS analysis; format: functional
Method in brief: (§2)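 Ethanol-fixed cells stained with propidium iodide/RNase A, DNA content read by FACS, phase and sub-diploid fractions calculated with ModFit.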

[9] = test system: COLO 205; experiment: Toxicity in human COLO205 cells at IC50 after 3 days by MTT assay; format: cell-based; settings: colo 205, 72 h
[10] = test system: HeLa; experiment: Cell cycle arrest in Rb-deficient human HeLa cells assessed as accumulation at G2/M phase at 2 uM after 24 hrs by FACS analysis; format: functional; method in brief: as §2
[11] = test system: HCT-116; experiment: Toxicity in human HCT116 cells at 8 uM by MTT assay; format: cell-based; settings: hct-116, 8 µM
[12] = test system: RKO; experiment: Toxicity in human RKO cells at IC50 after 3 days by MTT assay; format: cell-based; settings: 72 h
[13] = molecular target: Tyrosine-protein kinase Lck (Homo sapiens, UniProt P06239); experiment: Inhibition of Lck using fluorescent substrate by IMAP assay
Tyrosine-protein kinase Lck, sequence (P06239 whole entry): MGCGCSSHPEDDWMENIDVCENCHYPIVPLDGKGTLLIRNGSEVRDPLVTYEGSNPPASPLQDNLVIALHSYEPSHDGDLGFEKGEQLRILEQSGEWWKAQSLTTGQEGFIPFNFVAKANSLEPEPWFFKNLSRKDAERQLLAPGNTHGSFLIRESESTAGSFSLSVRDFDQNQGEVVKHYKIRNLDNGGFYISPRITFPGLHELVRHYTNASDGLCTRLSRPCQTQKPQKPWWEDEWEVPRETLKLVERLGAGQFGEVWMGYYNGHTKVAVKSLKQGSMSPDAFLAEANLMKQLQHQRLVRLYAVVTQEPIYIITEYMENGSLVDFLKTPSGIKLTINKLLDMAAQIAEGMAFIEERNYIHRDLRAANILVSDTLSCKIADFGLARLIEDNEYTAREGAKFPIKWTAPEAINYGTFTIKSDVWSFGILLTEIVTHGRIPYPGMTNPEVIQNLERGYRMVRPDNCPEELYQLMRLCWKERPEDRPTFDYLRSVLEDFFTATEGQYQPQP
Method in brief: (§3)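 Run in-house using IMAP: phosphorylated fluorescent peptide substrate binds preferentially to immobilized metal beads, which quantifies kinase activity. ATP at 3× the Km of each enzyme.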

[14] = test system: A2058; experiment: Cell cycle arrest in human A2058 cells assessed as accumulation at S phase at 2 uM treated 1 hr and measured 8 hr post double hydroxyurea-synchrony release using propidium iodide staining by FACS analysis (reference value: 52 %); format: functional
[15] = test system: HeLa; experiment: Cell cycle arrest in human HeLa cells transfected with cyclin D3 siRNA at 2 uM measured after 8 to 20 hr post hydroxyurea-synchrony release by time-lapse microscopy; format: functional, cell-based
Method in brief: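 HeLa cells transfected with 20 nM cyclin D3 siRNA number 1 or scrambled siRNA, then synchronized by overnight 2 mM hydroxyurea block and released. Treated with CDK4 inhibitor, siRNA, or both; entry into mitosis followed by time-lapse microscopy.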

[16] = test system: HeLa; experiment: Cell cycle arrest in human HeLa cells assessed as accumulation at S phase at 2 uM treated 4 hr and measured 8 hr post double thymidine-synchrony release using propidium iodide staining by FACS analysis (reference value: 8 %); format: functional; method in brief: as §1
[17] = Cell cycle arrest in human SK-MEL-13 cells assessed as time taken to reach peak mitosis at 2 uM treated 1 hr and post double hydroxyurea-synchrony release using propidium iodide staining by FACS analysis; format: functional, cell-based
Method in brief: (§4)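 SK-Mel-13 cells synchronized with 2 mM hydroxyurea, then treated with 2 μM CDK4 inhibitor or left untreated 1 h after release. Harvested at indicated times post-release, ethanol-fixed, propidium iodide/RNase stained, and DNA content read by FACS. Proportions of G1, S and G2/M cells derived with ModFit.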

[18] = test system: MDA-MB-453; experiment: Toxicity in human MDA-MB-453 cells at IC50 after 3 days by MTT assay; format: cell-based; settings: mda-mb-453, 72 h
[19] = test system: HeLa; experiment: Cell cycle arrest at G2 phase in human HeLa cells at 2 uM treated 8 hr and measured 12 hr post-synchrony release using Propidium iodide staining by FACS analysis; format: functional, cell-based
[20] = test system: HeLa; experiment: Cell cycle arrest in human HeLa cells assessed as accumulation at G2/M phase at 2 uM treated 6 hr and measured 8 hr post double thymidine-synchrony release using propidium iodide staining by FACS analysis (reference value: 86 %); format: functional; method in brief: as §1
[21] = test system: HCT-116; experiment: Antiproliferative activity against human HCT116 cells assessed as inhibition of S phase after 48 hrs by MTT assay; format: functional, cell-based; settings: HCT-116, 48 h
Method in brief: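 Cells grown in DMEM with 3 mM HEPES and 10% Serum Supreme at 37 °C, 5% CO2. Proliferation read by MTT assay 48 h after drug addition; IC50 given as mean of two separate determinations, each in duplicate.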

[22] = Inhibition of AKT using fluorescent substrate by IMAP assay; method in brief: as §3
[23] = Cell cycle arrest in human SK-MEL-13 cells assessed as accumulation at G2/M phase at 2 uM treated 1 hr and measured 8 hr post double hydroxyurea-synchrony release using propidium iodide staining by FACS analysis (reference value: 16 %); format: functional, cell-based; method in brief: as §4
[24] = test system: HeLa; experiment: Cell cycle arrest in human HeLa cells assessed as accumulation at S phase at 2 uM treated 2 hr and measured 10 hr post double thymidine-synchrony release using propidium iodide staining by FACS analysis (reference value: 1 %); format: functional; method in brief: as §1
[25] = molecular target: Cyclin-dependent kinase 4 (Homo sapiens) (UniProt P11802); experiment: Inhibition of CDK4-mediated Rb phosphorylation at ser 795 in human HCT116 cells at IC90 after 4 hrs by immunoblot analysis; format: cell-based; settings: HCT-116
Cyclin-dependent kinase 4 (Homo sapiens), sequence (P11802 whole entry): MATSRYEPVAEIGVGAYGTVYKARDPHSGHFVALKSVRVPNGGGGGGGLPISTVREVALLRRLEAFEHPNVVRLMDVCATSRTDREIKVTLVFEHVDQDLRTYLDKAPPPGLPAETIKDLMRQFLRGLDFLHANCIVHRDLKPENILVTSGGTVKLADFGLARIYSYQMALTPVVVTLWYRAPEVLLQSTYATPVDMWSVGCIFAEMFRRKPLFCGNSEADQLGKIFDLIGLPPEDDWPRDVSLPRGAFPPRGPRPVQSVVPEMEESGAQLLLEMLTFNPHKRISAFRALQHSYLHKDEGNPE
Method in brief: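 Asynchronous HCT-116 cells (DMEM, 3 mM HEPES, 10% serum, 37 °C, 5% CO₂) were given increasing inhibitor doses for 4 or 24 h. Lysis in NETN with phosphatase and protease inhibitors, then SDS-PAGE, nitrocellulose transfer and immunoblot for phospho-Rb (Ser-795) with HRP secondary and chemiluminescence.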

[26] = molecular target: Cyclin-dependent kinase 4/cyclin D1 (Homo sapiens, UniProt P11802); experiment: Inhibition of human GST-tagged CDK4-cyclin D1 using his-tagged Rb as substrate after 30 mins by scintillation counting method; format: protein-complex assay
Cyclin-dependent kinase 4/cyclin D1, sequence (P11802 whole entry): as above
Cyclin-dependent kinase 4/cyclin D1, sequence (P24385 whole entry, further chain): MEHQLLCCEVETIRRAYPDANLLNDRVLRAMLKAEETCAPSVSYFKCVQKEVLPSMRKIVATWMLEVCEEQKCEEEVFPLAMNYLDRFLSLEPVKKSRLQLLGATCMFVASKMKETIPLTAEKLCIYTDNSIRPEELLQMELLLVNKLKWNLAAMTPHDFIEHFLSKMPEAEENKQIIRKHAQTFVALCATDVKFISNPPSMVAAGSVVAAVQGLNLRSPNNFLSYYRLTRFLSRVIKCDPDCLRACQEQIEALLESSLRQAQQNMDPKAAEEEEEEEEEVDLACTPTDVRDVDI

| IC50 [13] [µM] | Compound | Activity [1] [%] | Activity [2] [%] | Activity [3] [%] | Activity [4] [%] | Activity [5] | Activity [6] [%] | Activity [7] | Activity [8] [%] | Activity [9] | Activity [10] [%] | Activity [11] | Activity [12] | Activity [14] [%] | Activity [15] | Activity [16] [%] | TIME [17] [h] | Activity [18] | Activity [19] | Activity [20] [%] | also measured |
| --- | --- | --- | --- | --- | --- | --- | --- | --- | --- | --- | --- | --- | --- | --- | --- | --- | --- | --- | --- | --- | --- |
| > 100 | COc1cccc(C(=O)c2sc(Nc3ccc(N4CCN(C(C)C)CC4)cc3)nc2N)c1 | 5 | 7 | 4 | 30 | Active | 7 | Active | 27 | Toxic | 14 | Toxic | Toxic | 23 | Active | 4 | 10 | Toxic | Active | 88 | IC50 [21]: 1100 nM; IC50 [22]: > 200 µM; Activity [23]: 70%; Activity [24]: 6%; inhibition [25]: Active; IC50 [26]: 20 nM |
| > 100 | CN1CCN(c2ccc(Nc3nc(N)c(C(=O)c4ccc5c(c4)OCCO5)s3)cc2)CC1 | 5 | 7 | 4 | 30 | Active | 7 | Active | 27 | Toxic | 14 | Toxic | Toxic | 23 | Active | 4 | 10 | Toxic | Active | 88 | IC50 [21]: 3850 nM; IC50 [22]: > 200 µM; Activity [23]: 70%; Activity [24]: 6%; inhibition [25]: Active; IC50 [26]: 20 nM |
